The record followed here is ChEMBL document CHEMBL3822424, “Design and synthesis of 1H-pyrazolo[3,4-c]pyridine derivatives as a novel structural class of potent GPR119 agonists” (Bioorg Med Chem Lett, 2016).

SMILES strings stand for the structures. ≈ marks a conversion by molar mass, not a printed value. A value given as a limit tells only on which side of the number the result lay.

The target in data set [1] is T1, Glucose-dependent insulinotropic receptor (Homo sapiens, UniProt Q8TDV5).
T1 sequence (Q8TDV5 whole entry): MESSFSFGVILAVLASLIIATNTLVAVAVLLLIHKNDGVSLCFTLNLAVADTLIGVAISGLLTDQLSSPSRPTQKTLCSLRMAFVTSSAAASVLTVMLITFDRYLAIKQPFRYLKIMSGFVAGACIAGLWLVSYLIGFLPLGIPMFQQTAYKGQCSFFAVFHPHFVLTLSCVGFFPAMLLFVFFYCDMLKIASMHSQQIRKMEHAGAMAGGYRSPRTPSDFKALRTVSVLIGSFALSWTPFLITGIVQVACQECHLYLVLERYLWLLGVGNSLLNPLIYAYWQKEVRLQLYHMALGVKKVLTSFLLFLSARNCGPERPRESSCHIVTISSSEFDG
Put plainly: Agonist activity at human GPR119 expressed in Flp-In-T-Rex-HEK293 cells after 30 mins by cAMP accumulation assay. It is filed as functional, cell-based. The method in brief:
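Flp-In-T-Rex-HEK293 cells overexpressing human GPR119, induced with tetracycline for 24 h, plated at 5000 cells/well in D-MEM assay buffer with 1 mM IBMX and 0.01% BSA. Cells exposed to compound for 30 min at 37 °C. cAMP read by HTRF kit (HiRange). Response = stimulated minus basal cAMP. EC50 = concentration giving 50% of maximal response.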
Background: Changes in cAMP serve as a functional read-out for many G protein-coupled receptors.

A short description of data set [2]: Drug metabolism in human liver microsomes after 15 mins. Conditions: read-out: Drug metabolism. It is filed as ADME. The method in brief: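 Compound incubated 15 min with human liver microsomes at 1 mg protein/mL; result expressed as percent metabolized.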
(Liver microsomes are a subcellular fraction often used to study metabolism.)

The nature of data set [3]: Thermodynamic solubility of the compound in phosphate buffer at pH 6.8. Conditions: read-out: Therm_solubility. It counts as physicochemical. The method in brief:
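Thermodynamic solubility measured in pH 6.8 phosphate buffer.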

Data set [4] in a line: Clearance in Sprague-Dawley rat at 3 mg/kg, iv. As to conditions: in vivo. It is filed as ADME, organism-based.
Data set [5] is described as follows: Volume of distribution at steady state in Sprague-Dawley rat at 3 mg/kg, iv. It is filed as ADME, organism-based. As to conditions: in vivo, read-out: Vdss.
A short description of data set [6]: Half life in Sprague-Dawley rat at 3 mg/kg, iv. It is filed as ADME, organism-based. Conditions: in vivo.
A short description of data set [7]: AUC (0 to infinity) in Sprague-Dawley rat at 10 mg/kg, po. It is filed as ADME, organism-based. As to conditions: in vivo. On the set-up: dose 10 mg/kg, time infinity, route oral.
Data set [8] can be described thus: Oral bioavailability in Sprague-Dawley rat at 10 mg/kg. It counts as ADME, organism-based. As to conditions: in vivo.
Data set [9] in a line: Permeability of the compound at pH 6.2 by PAMPA. It counts as ADME. Conditions: read-out: permeability. (PAMPA measures passive passage across an artificial lipid membrane.)

`CC(C)(OC(=O)N1CCC(n2ncc3cc(-c4ccc(S(C)(=O)=O)cc4)ncc32)CC1)C(F)F`: the EC50 – broadly, the concentration needed to bring the measured effect to its halfway point – in [1] came out at 0.023 µM. For the same compound, the metabolised at 0.25 h in data set [2] was 3.9%.

`CC(C)OC(=O)N1CCC(n2ncc3cc(-c4ccc(S(C)(=O)=O)cc4)ncc32)CC1` came in with an EC50 in [1] of 0.042 µM. The metabolised at 0.25 h in [2] worked out at 24.1%. Further, the solubility thermodynamic in data set [3] was found to be 0.67 µg/mL (≈ 1.51 µM).

In data set [1], `CC(C)OC(=O)N1CCC(n2ncc3cc(Oc4ccc(S(C)(=O)=O)cc4)ncc32)CC1` displayed an EC50 of 0.177 µM.

As for `CC(C)OC(=O)N1CCC(n2ncc3cc(-c4ccc(C(N)=O)cc4F)ncc32)CC1`, a half-maximal response in [1] (EC50) required 0.097 µM.

Compound `CC(C)(C)OC(=O)N1CCC(n2ncc3cc(-c4ccc(S(C)(=O)=O)cc4)ncc32)CC1` yielded an EC50 in [1] of 0.02 µM.

`CC(C)COC(=O)N1CCC(n2ncc3cc(-c4ccc(S(C)(=O)=O)cc4)ncc32)CC1` yielded an EC50 in data set [1] of 0.011 µM. Besides, the metabolised at 0.25 h in data set [2] was determined as 79.8%.

`Cc1ccc(N2CCC(n3ncc4cc(-c5ccc(S(C)(=O)=O)cc5)ncc43)CC2)nc1` displayed an EC50 in [1] of 0.03 µM. Moreover, the metabolised at 0.25 h in data set [2] is 44.1%.

In [1], `CC(C)(C)OC(=O)N1CCC(n2nnc3cc(-c4ccc(S(C)(=O)=O)cc4)ccc32)CC1` displayed an EC50 of 0.063 µM.

The compound `CCc1cnc(N2CCC(n3ncc4cc(-c5cc(F)c(C(=O)NCCO)cc5F)ncc43)CC2)nc1` returned an EC50 in [1] of 0.015 µM. Further, the metabolised at 0.25 h in data set [2] amounted to 35.8%. In data set [3], the solubility thermodynamic was found to be 0.69 µg/mL (≈ 1.36 µM).

`CC(C)OC(=O)N1CCC(n2ncc3cc(-c4cc(F)c(C(=O)N(C)C)cc4F)ncc32)CC1`: in data set [1], the EC50 amounted to 0.046 µM.

In turn, `CC(C)(OC(=O)N1CCC(n2ncc3cc(-c4ccc(S(C)(=O)=O)cc4F)ncc32)CC1)C(F)F` yielded an EC50 in data set [1] of 0.01 µM. Besides, the metabolised at 0.25 h in data set [2] was determined as 2.1%. Moreover, in [3], the solubility thermodynamic was less than 0.06 µg/mL.

In data set [1], `CC(C)OC(=O)N1CCC(n2ncc3cc(-c4cc(F)c(C(N)=O)cc4F)ncc32)CC1` showed a concentration giving a half-maximal response (EC50) of 0.052 µM.

For `CC(C)CCN1CCC(n2ncc3cc(-c4ccc(S(C)(=O)=O)cc4)ncc32)CC1`, in [1], the EC50 was determined as 0.22 µM.

`CC(C)OC(=O)N1CCC(n2ncc3cc(-c4ccc(S(C)(=O)=O)cc4F)ncc32)CC1` came in with an EC50 in [1] of 0.027 µM.

In [1], `CC(C)OC(=O)N1CCC(n2ncc3cc(Oc4cccc(S(C)(=O)=O)c4)ncc32)CC1` gave an EC50 of 0.266 µM.

Take `CCc1cnc(N2CCC(n3ncc4cc(-c5ccc(S(C)(=O)=O)cc5F)ncc43)CC2)nc1`: the response in data set [1] was half-maximal at 0.004 µM (EC50). For the same compound, the metabolised at 0.25 h in [2] amounted to 14.3%. Further, in data set [3], the solubility thermodynamic is 0.34 µg/mL (≈ 0.707 µM). For the same compound, in [4], the clearance (as a rule, a measure of how efficiently the substance is removed, as volume per time) is 12.7 mL/min/kg. The Vd in [5] was found to be 0.537 L/kg. Further, the half-life (in general, the time in which the quantity being followed falls by half) in data set [6] was 37 min. Moreover, in data set [7], the AUC(0-inf) – broadly, total exposure, with the tail of the curve extrapolated – was 1930 ng·h/mL. The bioavailability (in general, the share of a dose that reaches the circulation, judged against a reference dose that is usually intravenous) in data set [8] came to 12.6%. The Papp in [9] was determined as 112 ×10⁻⁶ cm/s.

In the case of `CC(C)(C)OC(=O)N1CCC(n2ncc3cc(-c4ccc(S(C)(=O)=O)cc4)ccc32)CC1`, it took 0.031 µM to reach a half-maximal effect in [1] (EC50).

As to `CC(C)OC(=O)N1CCC(n2ncc3cc(-c4cc(F)c(C(=O)NCCO)cc4F)ncc32)CC1`, the midpoint of the response in data set [1], the EC50, lay at 0.092 µM.

In data set [1], `CCNC(=O)c1cc(F)c(-c2cc3cnn(C4CCN(C(=O)OC(C)C)CC4)c3cn2)cc1F` registered an EC50 of 0.01 µM.

`CCCNC(=O)c1cc(F)c(-c2cc3cnn(C4CCN(C(=O)OC(C)C)CC4)c3cn2)cc1F` yielded an EC50 in [1] of 0.014 µM.

The compound `CC(C)OC(=O)N1CCC(n2ncc3cc(-c4ccc(S(C)(=O)=O)nc4)ncc32)CC1` came in with an EC50 in [1] of 0.197 µM.

Consider `CCc1cnc(N2CCC(n3ncc4cc(-c5ccc(S(C)(=O)=O)cc5)ncc43)CC2)nc1`, for which the response in data set [1] was half-maximal at 0.013 µM (EC50). The metabolised at 0.25 h in [2] stood at 20.3%.
